Assay results as given in the EternaBench riboswitch data.

Assays:
MS2 coat protein [1] = test: apparent Kd, MS2 coat protein; higher = weaker binding; RNA-MaP array
In short: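 The designed RNAs, transcribed from sequenced DNA templates on an Illumina sequencing chip, were incubated with fluorescently labeled MS2 coat protein at room temperature. Protein ranged from 1.5 nM to 3 μM, with 0.8–1.5 h incubation at the lowest and 10–20 min at the highest concentrations, in Tris-HCl pH 7.5 buffer with KCl, MgCl2, BSA, DTT, tRNA and Tween20, with or without input ligand. The median of per-cluster binding-curve fits gives the apparent Kd, and designs measured on fewer than 10 clusters were excluded.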

MS2 coat protein [2] = test: apparent Kd, MS2 coat protein; higher = weaker binding; RNA-MaP array; FMN 200 µM where present
In short: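 Designs were transcribed by stalled E. coli RNA polymerase on Illumina sequencing-chip clusters. They were titrated with SNAP-549-labelled MS2 coat protein from 0.7 or 1.5 nM, doubling to 3 µM, without and then with constant ligand. Buffer: 100 mM Tris-HCl pH 7.5, 80 mM KCl, 4 mM MgCl2, BSA, DTT, yeast tRNA, Tween-20. Green signal was normalised to red-channel RNA signal and control-cluster median Fmax. Apparent Kd is the median of filtered per-cluster binding-curve fits.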

[3] = designed as: OFF switch for flavin mononucleotide, no ligand
[4] = ligand present: flavin mononucleotide, designed as: OFF switch for flavin mononucleotide
[5] = designed as: ON switch for flavin mononucleotide, no ligand
[6] = ligand present: flavin mononucleotide, designed as: ON switch for flavin mononucleotide
[7] = designed as: ON switch for tryptophan, no ligand
[8] = ligand present: tryptophan, designed as: ON switch for tryptophan
[9] = designed as: OFF switch for tryptophan, no ligand
[10] = ligand present: tryptophan, designed as: OFF switch for tryptophan

Sequence	apparent Kd (MS2 coat protein [1]; [3])	apparent Kd (MS2 coat protein [1]; [4])	apparent Kd (MS2 coat protein [1]; [5])	apparent Kd (MS2 coat protein [1]; [6])	further results
AUUAAUUCAGGAUAUACAUGAGGAUCACCCAUGUGGCGAAAGAACAUAUAGGAAACAAGUAGAAGGGAAUAGAU	17.9 nM	16.4 nM	–	–	–
GUAUGGAUAUUCUCACGCUACAUGAGGAUCACCCAUGUUCUAAGAAGGCGGCGAGGUAGAGCAUCCGAGGAUAUUAGAACUCAG	21.1 nM	76 nM	–	–	–
GAUCUAUCAGGAUAUAAGGCCUUGAACAUGAGGAUCACCCAUGUCCUCUUGGUUGCCGCGUUAGAAGGGAUGUGUU	202 nM	171 nM	–	–	–
ACGUGACACGAGAAGGGUCUUAAAUGUUGAUUGACAGGAUAUCGUUCCCACGAUACAUAGACGGACAUGAGGAUCACCCAUGUG	–	–	85.8 nM	30.3 nM	–
ACAACUCUCACAGGAUAUUGACAUGAGGAUCACCCAUGUAAUCCAGGGCGAACAUAGGACUGACACAAGAAGGGUGACACCAUC	–	–	20.1 nM	16.1 nM	–
CUUAGGUGAGGAUAUCCUGAAUGGGUCGCUACCAGCCGUUCGGAGAAGGCACAUGAGGAUCACCCAUGUUUUGA	34.6 nM	25.5 nM	–	–	–
UUGGUUGGGAAAACGAUUUGCACAUGAGGAUCACCCAUGUCGAAGGAUAUGUGGCGCUGUUUGCGACAGAAGGUCGACCUCGCC	–	–	15.5 nM	14.9 nM	–
AGUGCAAAUGUAGGAUAUGGACAUGAGGAUCACCCAUGUCAUUAAUAUUAUCGGUCCAAUUUUCUCCAGAAGGACAAAGGCUUG	11.6 nM	10.1 nM	–	–	–
CUAAAUUACGCGUAGGAUAUAUUAAAGACUACAUGAGGAUCACCCAUGUCACUUAAACCACGAGAAUAGAAGGACGUAGAAAGAGA	–	–	8.77 nM	9.06 nM	–
CGACUAACGUGAGGAUAUAGUCCGGAAAGACAUUUUCGUCAAGACAUGAGGAUCACCCAUGUCCUCUAGAAGGCACUCGGAACA	–	–	45.1 nM	30.5 nM	–
UAUUUAUCUAUUGUGACAAACAUGAGGAUCACCCAUGUAUACAGAAGGCAUUACCGAAUCUCGGAUGAGGAUAUGUUAUGGAGU	14 nM	33.9 nM	–	–	–
ACGAAACAAGCGGCCGCCACUUCGUGGUGCUAAGGCUUGAUACUACAUGAGGAUCACCCAUGUCGAAGGACCGGGCUUGCGACUG	–	–	–	–	apparent Kd (MS2 coat protein [1]; [7]): 53.9 nM; apparent Kd (MS2 coat protein [1]; [8]): 51.9 nM
UGCCUAAAGUCGGCCGCCACUGAUGGUAUCCUCUCCUCGAGGUCACACAUGAGGAUCACCCAUGUCAGGACCGGGACUAGUGAGA	–	–	–	–	apparent Kd (MS2 coat protein [1]; [9]): 7.89 nM; apparent Kd (MS2 coat protein [1]; [10]): 10.4 nM
AUUGGAGACUGGUACAUGAGGAUCACCCAUGUUAAUAACAGUAGAAGGCCCGCGGUUAGAAGAUGGGAGGAUAUACACGUGGGU	10.4 nM	17.8 nM	–	–	–
AAUGAGGCCUCUCAACAUGAGGAUCACCCAUGUAACGGAACAAAGGAUAUGGUCCAACUACUAACCCAGAAGGUUGUGACAGAA	–	–	49.1 nM	40.6 nM	–
CGUUAAGGCGAGAAGGUGCCGUCCAACAUGAGGAUCACCCAUGUCGGUCGGUGAAUCAAGAGACGCAAGGAUAUCGACAUUAAC	3.01 nM	3.46 nM	–	–	–
UUGUUCAGCCUAGGAUAUGGGCAAACAUGAGGAUCACCCAUGUUGAGGCUACCACAAAGCCUGCACCAGAAGGAGGCCUAUACG	–	–	9.27 nM	5.71 nM	–
ACGAGCACCUCAGGAUAUGGAAAGGACUCUUCAUUGGCUACUCGAACAUGAGGAUCACCCAUGUUCCAGAAGGGAGGAGAAGCC	7.07 nM	11.6 nM	–	–	–
UUGAUCUCGUAGAAGGGAGAGAUUGAGGGCUUCUCAGGAUAUACGAAUCCUCUGUGGCUAUGUUACAUGAGGAUCACCCAUGUC	791 nM	355 nM	–	–	–
GAUUUGUGAGGAUAUCAUUAGAAACAAGUAUGAGGCGAAAGUGAGAAGGCACAUGAGGAUCACCCAUGUUGGAA	15 nM	15.7 nM	–	–	–
GGCGAGACCCAGAAGGUUCGUCCGGAUCCGCGAUAAUACAUGAGGAUCACCCAUGUAAGACCGGGAAAGGAUAUGGGAACAGCG	–	–	6.54 nM	6.02 nM	–
AAUUAUACAUGAGGAUCACCCAUGUCAAAUAUUGAUAGCUGGCAGGAUAUGAUAGAGACGGAAACUCAGAAGGGCCCGAUGAAC	–	–	15 nM	12.6 nM	–
UAAGAUUCUGUAGGAUAUCAAAUACAUGAGGAUCACCCAUGUAACCUGAUUUCUGAUCCUCAGUGUGAGAAGGACAAUUAAGCC	22.1 nM	21.2 nM	–	–	–
GUGUACAUGAGGAUCACCCAUGUGAGAGCCACAUAGGGCCAGAAGGAUAUCUAUACUACCGCGUCAGAGAAGGUCUGUUGAUUU	–	–	33.2 nM	24.9 nM	–
GGUCCCGUAGGAUAUUGCUCAUUGUACAUGAGGAUCACCCAUGUGACUACACUGCACUGGCAAGAAGGACGUUGAU	83.2 nM	50.2 nM	–	–	–
ACACCUAUAGUGAGGAUAUAGAUCGAAACAAUCGACAAGAAGGCACAUGAGGAUCACCCAUGUAAGGCGCAAAU	6.55 nM	5.97 nM	–	–	–

Sequence	apparent Kd (MS2 coat protein [1]; [3])	apparent Kd (MS2 coat protein [1]; [4])	apparent Kd (MS2 coat protein [1]; [5])	apparent Kd (MS2 coat protein [1]; [6])	further results
UCGAUCAUGUAGAAGGCAUCAGAAACUGGGUGAUGAGGAUAUACGUUAAGACAUGAGGAUCACCCAUGUAAGCAUUGCAAACAC	–	–	116 nM	86.2 nM	–
CCUAGACAAGAGAAGGUUGAGAAGAAACUUUGCAAAGGAUAUCUAAACAUGAGGAUCACCCAUGUCGAUAUAUGGGUAGGCGAA	102 nM	91.4 nM	–	–	–
UUUAGUCAAUCGGCCGCCACUGACAUGAGGAUCACCCAUGUAGGUAAGGAUCAACCUCGAAAGUACAGGACCGGGAUUCGCCUCU	–	–	–	–	apparent Kd (MS2 coat protein [1]; [9]): 53.3 nM; apparent Kd (MS2 coat protein [1]; [10]): 84 nM
AAAGAAAACGGAGGAUAUAGAAAUCCGAAUCCAAACCCGCCAACAUGAGGAUCACCCAUGUGCUUCUAGAAGGCCGAAUGCUAC	–	–	19.8 nM	17 nM	–
CUCUGCUACCGGACUGGUUGGACAUGAGGAUCACCCAUGUACGAGGAUAUACGAAGAAGAACCAGGUAGAAGGCGUUUGGGUAC	14.4 nM	28.1 nM	–	–	–
CUCUAAUAAUAUUUCAACAUGAGGAUCACCCAUGUAAUCAGCAAGGAUAUGGUCUUGAUAAGAACCCAGAAGGUGCAUAUAGAU	–	–	22.7 nM	14.9 nM	–
AUGGACCCAAAGAAGGAGAUCUGGACGACCCAUCUAGGAUAUUUGGCGCGCCCAUCCACCUGCACAUGAGGAUCACCCAUGUCG	–	–	11.9 nM	9.55 nM	–
CGAGAAUAUACAGGAUAUGGCGGAACCCAUUACAUGAGGAUCACCCAUGUACCAUGGAAAAGAGUCCAGAAGGGUAGAAUCAAA	–	–	8.1 nM	6.19 nM	–
AAAUGUACGAAGAAGGCUCUGCCACUGGCCGAGAGAGGAUAUUCACACAUGAGGAUCACCCAUGUCGAACAAAGUACACAGAGC	–	–	8.43 nM	7.06 nM	–
UUGCAGGCAGGAUAUACGGUAUAUAACAUGAGGAUCACCCAUGUUCUUCACGAUCCCUGCGUAGAAGGGCCACAUU	4.96 nM	5.25 nM	–	–	–
UGGUUUGUCCAUACAUGAGGAUCACCCAUGUAACACUGGCCCAGAAGGCGAAAAUGGCAGCCAGUCGAGGAUAUGGGCUGUAUG	–	–	59.7 nM	26.6 nM	–
UUCGUCGGACACACACAUGAGGAUCACCCAUGUAUCUCAAUCAGAAGGGUAUCACCGGAUAGGGUACAGGAUAUGACUACUAUA	–	–	43 nM	22.3 nM	–
CAGUCUCUAGCGGCCGCCACUGUUCUGCUGGUGCUGCUGAACGAACAUGAGGAUCACCCAUGUCUCAGGACCGGGCUUCAGACUC	–	–	–	–	apparent Kd (MS2 coat protein [1]; [7]): 26.1 nM; apparent Kd (MS2 coat protein [1]; [8]): 26.9 nM
GAUUACGGUCUAGGAUAUUGAUUGGCACAUGAGGAUCACCCAUGUCUGUGAGAUCAGCAUACAAGCAAGAAGGAGAUGCGGUCU	10.6 nM	10.9 nM	–	–	–
CAUUCGAAGGUGAGGAUAUAGCUACAGUUAAAUGUCUAGAAGGCACAUGAGGAUCACCCAUGUAGGGUCUCUCA	238 nM	630 nM	–	–	–
UAGCAAUGCGAAGGAUAUGUCGCCCUCCCAAGGACAGAAGGUCGGAACUGUUUACAUGAGGAUCACCCAUGUGGUAAUUAACAA	–	–	21.8 nM	15.6 nM	–
AUUCGUGAGUAGGAUAUGCUGUUGCCAGAACGAGUAGAAGGACUCACAUGAGGAUCACCCAUGUGGUGUCUAAG	–	–	–	–	apparent Kd (MS2 coat protein [2]; [3]): 19.9 nM; apparent Kd (MS2 coat protein [2]; [4]): 170 nM
CGACUGUGAGGAUAUGGUGAGUAGUGCCUGAGCGCUGCUCACCAGAAGGCACAUGAGGAUCACCCAUGUAUGAC	–	–	–	–	apparent Kd (MS2 coat protein [2]; [3]): 110 nM; apparent Kd (MS2 coat protein [2]; [4]): 214 nM
UUCGGCGCAGGAUAUACAGUUUUGUGUUGAAUCGGCGCGGGACAUGAGGAUCACCCAUGUAGAAGGGUGUUGAA	–	–	–	–	apparent Kd (MS2 coat protein [2]; [3]): 682 nM; apparent Kd (MS2 coat protein [2]; [4]): 470 nM
CGCUAGUCAGGAUAUACGAACAUGUCACAAGACGUGAAGGGACAUGAGGAUCACCCAUGUAGAAGGGACUAGCA	–	–	–	–	apparent Kd (MS2 coat protein [2]; [3]): 44.1 nM; apparent Kd (MS2 coat protein [2]; [4]): 171 nM
ACGAGACUCGUGAGGAUAUCGUGUUGUAAGCAGAUCGAGAAGGCACAUGAGGAUCACCCAUGUUUACUGCCACA	–	–	–	–	apparent Kd (MS2 coat protein [2]; [3]): 17 nM; apparent Kd (MS2 coat protein [2]; [4]): 21.9 nM
GGACAUUUACAGAAGGGCAAGCUCGAAAGAGGAGAAAGAGAACGAGCUUGCAGGAUAUGUUGAACAUGAGGAUCACCCAUGUCU	–	–	–	–	apparent Kd (MS2 coat protein [2]; [5]): 9.75 nM; apparent Kd (MS2 coat protein [2]; [6]): 7.69 nM
GCGAUUUUGUAAGGAUAUAUACGAGUUUCAAGUGUAGAAGGUACUUACAUGAGGAUCACCCAUGUAUACAUGGAUAAUAGUCGC	–	–	–	–	apparent Kd (MS2 coat protein [2]; [5]): 269 nM; apparent Kd (MS2 coat protein [2]; [6]): 136 nM
GUCAGCUCGUGAGGAUAUACAGCACUGCUUCGGCAGUGUAUUAAGAUCACAUGAGGAUCACCCAUGUAGAAGGCACGAGCUGAU	–	–	–	–	apparent Kd (MS2 coat protein [2]; [3]): 28.1 nM; apparent Kd (MS2 coat protein [2]; [4]): 599 nM
UUGGACGUCUUAGGAUAUGUAGGAUAUUCCUACAUGAGGAUCACCCAUGUUGACAUGGAAGAAGGACAGAAGGACGAUGUCCAU	–	–	–	–	apparent Kd (MS2 coat protein [2]; [5]): 418 nM; apparent Kd (MS2 coat protein [2]; [6]): 11.2 nM
AUCAAUCAUGUAGGAUAUGCGUGGCGAAGCUAUGCAGAAGGACAUGAGGAUCACCCAUGUCUUUCUGUCUGCGGACGGACAGGA	–	–	–	–	apparent Kd (MS2 coat protein [2]; [3]): 19.2 nM; apparent Kd (MS2 coat protein [2]; [4]): 55.7 nM
